ChEMBL document CHEMBL3526002, “Tissue distribution and identification of radioactivity components at elimination phase after oral administration of [¹⁴C]CS-1036, an α-amylase inhibitor, to rats” (Drug Metab Dispos, 2013)

Legend:
Set-up in all cases: dose 5 mg/kg, dosed compound name [14C]CS-1036, route oral
Settings in all cases: in vivo
Pancreas = assay: Drug uptake in albino F344/DuCrlCrlj rat pancreas at 5 mg/kg, po after 336 hrs by liquid scintillation counting; format: ADME, organism-based
[1] = Drug uptake in albino F344/DuCrlCrlj rat brown fat assessed as ng equivalent of CS-1036 at 5 mg/kg, po after 1 hr by liquid scintillation counting; format: ADME, organism-based, Brown adipose tissue
Zone of skin [2] = assay: Drug uptake in albino F344/DuCrlCrlj rat skin assessed as ng equivalent of CS-1036 at 5 mg/kg, po after 1 hr by liquid scintillation counting; format: ADME, organism-based
Aorta [3] = assay: Drug uptake in albino F344/DuCrlCrlj rat aorta assessed as ng equivalent of CS-1036 at 5 mg/kg, po after 24 hrs by liquid scintillation counting; format: ADME, organism-based
Kidney [4] = assay: Drug uptake in albino F344/DuCrlCrlj rat kidney assessed as ng equivalent of CS-1036 at 5 mg/kg, po after 336 hrs by liquid scintillation counting; format: ADME, organism-based
[5] = Drug uptake in albino F344/DuCrlCrlj rat skeletal muscle assessed as ng equivalent of CS-1036 at 5 mg/kg, po after 336 hrs by liquid scintillation counting; format: ADME, organism-based, Muscle tissue
[6] = Drug uptake in albino F344/DuCrlCrlj rat thyroid gland assessed as ng equivalent of CS-1036 at 5 mg/kg, po after 4 hrs by liquid scintillation counting; format: ADME, organism-based
[7] = Drug uptake in albino F344/DuCrlCrlj rat pituitary gland assessed as ng equivalent of CS-1036 at 5 mg/kg, po after 24 hrs by liquid scintillation counting; format: ADME, organism-based
Kidney [8] = assay: Drug uptake in albino F344/DuCrlCrlj rat kidney at 5 mg/kg, po after 8 hrs by liquid scintillation counting; format: ADME, organism-based
Blood [9] = assay: Drug uptake in albino F344/DuCrlCrlj rat blood assessed as ng equivalent of CS-1036 at 5 mg/kg, po after 72 hrs by liquid scintillation counting; format: ADME, organism-based
Procedure, shortened: (§1)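 Male F344/DuCrlCrlj rats (159–167 g; n = 3 per time point) received a single oral dose of [14C]CS-1036 at 5 mg/kg. Blood was taken from the abdominal aorta at 1, 4, 8, 24, 72, 168 and 336 h. Radioactivity was counted by LSC with external-standard efficiency correction. Results were converted to ng equivalent of CS-1036/ml using specific activity and sample volume, and reported as mean + S.D.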

Plasma = assay: Drug uptake in albino F344/DuCrlCrlj rat plasma assessed as ng equivalent of CS-1036 at 5 mg/kg, po after 168 hrs by liquid scintillation counting; format: ADME, organism-based
[10] = Drug uptake in albino F344/DuCrlCrlj rat epididymis at 5 mg/kg, po after 168 hrs by liquid scintillation counting; format: ADME, organism-based
Zone of skin [11] = assay: Drug uptake in albino F344/DuCrlCrlj rat skin at 5 mg/kg, po after 72 hrs by liquid scintillation counting; format: ADME, organism-based
[12] = Drug uptake in albino F344/DuCrlCrlj rat testis assessed as ng equivalent of CS-1036 at 5 mg/kg, po after 4 hrs by liquid scintillation counting; format: ADME, organism-based
[13] = Drug uptake in albino F344/DuCrlCrlj rat fat at 5 mg/kg, po after 168 hrs by liquid scintillation counting; format: ADME, organism-based, Adipose tissue
Procedure, shortened: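 Male F344/DuCrlCrlj rats (bought at 7 weeks, acclimatized 5–6 days; 159–167 g; n = 3 per time point) received a single oral dose of [14C]CS-1036 at 5 mg/kg. White adipose tissue was collected after abdominal aortic bleeding at 1, 4, 8, 24, 72, 168 or 336 h. Samples were counted by LSC with external-standard efficiency correction. Results were converted to ng equivalents per g from specific activity and sample weight.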

[14] = Drug uptake in albino F344/DuCrlCrlj rat bone marrow assessed as ng equivalent of CS-1036 at 5 mg/kg, po after 1 hr by liquid scintillation counting; format: ADME, organism-based
Aorta [15] = assay: Drug uptake in albino F344/DuCrlCrlj rat aorta at 5 mg/kg, po after 72 hrs by liquid scintillation counting; format: ADME, organism-based
Lung [16] = assay: Drug uptake in albino F344/DuCrlCrlj rat lung assessed as ng equivalent of CS-1036 at 5 mg/kg, po after 168 hrs by liquid scintillation counting; format: ADME, organism-based
[17] = Drug uptake in albino F344/DuCrlCrlj rat brown fat assessed as ng equivalent of CS-1036 at 5 mg/kg, po after 4 hrs by liquid scintillation counting; format: ADME, organism-based, Brown adipose tissue
[18] = Drug uptake in albino F344/DuCrlCrlj rat pituitary gland at 5 mg/kg, po after 72 hrs by liquid scintillation counting; format: ADME, organism-based
[19] = Drug uptake in albino F344/DuCrlCrlj rat skeletal muscle at 5 mg/kg, po after 24 hrs by liquid scintillation counting; format: ADME, organism-based, Muscle tissue
Thymus = assay: Drug uptake in albino F344/DuCrlCrlj rat thymus assessed as ng equivalent of CS-1036 at 5 mg/kg, po after 8 hrs by liquid scintillation counting; format: ADME, organism-based
Large intestine = assay: Drug uptake in albino F344/DuCrlCrlj rat large intestine at 5 mg/kg, po after 72 hrs by liquid scintillation counting; format: ADME, organism-based
Spleen = assay: Drug uptake in albino F344/DuCrlCrlj rat spleen assessed as ng equivalent of CS-1036 at 5 mg/kg, po after 72 hrs by liquid scintillation counting; format: ADME, organism-based
[20] = Drug uptake in albino F344/DuCrlCrlj rat epididymis at 5 mg/kg, po after 24 hrs by liquid scintillation counting; format: ADME, organism-based
Blood [21] = assay: Drug uptake in albino F344/DuCrlCrlj rat blood at 5 mg/kg, po after 336 hrs by liquid scintillation counting; format: ADME, organism-based; procedure, shortened: as §1
Harderian gland [22] = assay: Drug uptake in albino F344/DuCrlCrlj rat harderian gland assessed as ng equivalent of CS-1036 at 5 mg/kg, po after 336 hrs by liquid scintillation counting; format: ADME, organism-based
Lung [23] = assay: Drug uptake in albino F344/DuCrlCrlj rat lung at 5 mg/kg, po after 8 hrs by liquid scintillation counting; format: ADME, organism-based
Small intestine [24] = assay: Drug uptake in albino F344/DuCrlCrlj rat small intestine assessed as ng equivalent of CS-1036 at 5 mg/kg, po after 24 hrs by liquid scintillation counting; format: ADME, organism-based
Stomach = assay: Drug uptake in albino F344/DuCrlCrlj rat stomach assessed as ng equivalent of CS-1036 at 5 mg/kg, po after 8 hrs by liquid scintillation counting; format: ADME, organism-based
Small intestine [25] = assay: Drug uptake in albino F344/DuCrlCrlj rat small intestine assessed as ng equivalent of CS-1036 at 5 mg/kg, po after 72 hrs by liquid scintillation counting; format: ADME, organism-based
Liver = assay: Drug uptake in albino F344/DuCrlCrlj rat liver at 5 mg/kg, po after 72 hrs by liquid scintillation counting; format: ADME, organism-based
Lung [26] = assay: Drug uptake in albino F344/DuCrlCrlj rat lung assessed as ng equivalent of CS-1036 at 5 mg/kg, po after 1 hr by liquid scintillation counting; format: ADME, organism-based
Harderian gland [27] = assay: Drug uptake in albino F344/DuCrlCrlj rat harderian gland assessed as ng equivalent of CS-1036 at 5 mg/kg, po after 8 hrs by liquid scintillation counting; format: ADME, organism-based

SMILES: C[C@H]1O[C@@H](O[C@H]2[C@H](O)[C@@H](O)[C@@H](O[14C@H]3[14C@H](O)[14CH2]N[14C@@H]3[14CH2]O)O[C@@H]2CO)[C@H](O)[C@@H](O)[C@@H]1O
- Radiolabel recovery (Pancreas): 25.4 ngequiv/g
- Radiolabel recovery [1]: 4.1 ngequiv/g
- Radiolabel recovery (Zone of skin [2]): 2.2 ngequiv/g
- Radiolabel recovery (Aorta [3]): 8.4 ngequiv/g
- Radiolabel recovery (Kidney [4]): 4.9 ngequiv/g
- Radiolabel recovery [5]: 3.46 ngequiv/g
- Radiolabel recovery [6]: 21.4 ngequiv/g
- Radiolabel recovery [7]: 33.1 ngequiv/g
- Radiolabel recovery (Kidney [8]): 1320 ngequiv/g
- Radiolabel recovery (Blood [9]): 6.6 ngequiv/ml
- Radiolabel recovery (Plasma): 1.65 ngequiv/ml
- Radiolabel recovery [10]: 18.5 ngequiv/g
- Radiolabel recovery (Zone of skin [11]): 91.5 ngequiv/g
- Radiolabel recovery [12]: 5.3 ngequiv/g
- Radiolabel recovery [13]: 130 ngequiv/g
- Radiolabel recovery [14]: 4.6 ngequiv/g
- Radiolabel recovery (Aorta [15]): 35.8 ngequiv/g
- Radiolabel recovery (Lung [16]): 8.2 ngequiv/g
- Radiolabel recovery [17]: 2.5 ngequiv/g
- Radiolabel recovery [18]: 22.1 ngequiv/g
- Radiolabel recovery [19]: 34.4 ngequiv/g
- Radiolabel recovery (Thymus): 47 ngequiv/g
- Radiolabel recovery (Large intestine): 65.1 ngequiv/g
- Radiolabel recovery (Spleen): 19.5 ngequiv/g
- Radiolabel recovery [20]: 40.8 ngequiv/g
- Radiolabel recovery (Blood [21]): 5.27 ngequiv/ml
- Radiolabel recovery (Harderian gland [22]): 2.33 ngequiv/g
- Radiolabel recovery (Lung [23]): 64.8 ngequiv/g
- Radiolabel recovery (Small intestine [24]): 7.5 ngequiv/g
- Radiolabel recovery (Stomach): 59 ngequiv/g
- Radiolabel recovery (Small intestine [25]): 16.2 ngequiv/g
- Radiolabel recovery (Liver): 446 ngequiv/g
- Radiolabel recovery (Lung [26]): 3 ngequiv/g
- Radiolabel recovery (Harderian gland [27]): 24.5 ngequiv/g
